Read-outs that look alike come from different tables or passages of the source.

Test [1] concerns colorectal cancer cells (SW480, HT-29 and Caco-2). Particulars: SW480, HT-29 and Caco-2, 24 h treatments; cited from earlier work.
For test [2], the system named is human cervical cancer cells (HeLa). Particulars: cited from earlier work.
Test [3] concerns HL60. Put plainly: CellTiter-Glo luminescent cell viability assay. The format is cell-based, human. Particulars: HL60, 24 h, doses 0, 2, 10, 50, 250, 500 µM, p<0.05. Summed up: (§1)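 Cells grown in RPMI 1640 with 10% FBS, 1.5 mM L-glutamine and penicillin/streptomycin at 37 °C, 5% CO2. Seeded at 2.5 x 10³ cells/well and exposed 24 h to ethanol-dissolved test compound (0, 2, 10, 50, 250, 500 µM) with 0.1% ethanol vehicle. ATP luminescence normalized to vehicle (100%). IC50 taken from linear regression. Lowest significant dose set by one-way ANOVA/Tukey, p<0.05. Triplicates, three independent experiments.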
(In ATP-based viability assays light output follows the ATP content of the culture.)

In test [4] the test system is CCRF-CEM. Description: CellTiter-Glo luminescent cell viability assay. Particulars: 24 h, doses 0, 2, 10, 50, 250, 500 µM, p<0.05. The format is cell-based, human. In outline: as §1
Test [5] deals with all leukemia cell lines. Description: Apoptosis. Type of test: cell-based, human. Particulars: Homo sapiens, 24 h, read-out: AP50 values (range over leukemia cell lines).
For test [6], the system named is U937. Description: NucView caspase 3 activity assay by flow cytometry. Particulars: for EC50: Homo sapiens, U-937, 24 h, read-out: AP50 (50% induction of apoptosis), Caspase 3 activity assay (C3); for The lowest dose of polyphenols at which there was a significant induction of apoptosis compared to the vehicle control: U937, caspase 3 activity, 24 h, p<0.05. Type of test: cell-based, human. In outline: (§2)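 Seeded at 0.5 x 10⁶ cells/well and treated 24 h, with series of 0–50 or 0–250 µM depending on compound. Normalized to vehicle (0% apoptosis). Mean ± STD, three independent experiments in triplicate. One-way ANOVA/Tukey, p<0.05. AP50 = concentration giving 50% apoptotic cells.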
(Flow cytometry measures light scatter and fluorescence of single cells or particles in a stream.)

Test [7] concerns JURKAT. Put plainly: CellTiter-Glo luminescent cell viability assay. Type of test: cell-based, human. Particulars: 24 h, doses 0, 2, 10, 50, 250, 500 µM, p<0.05. Summed up:
as §1

Test [8] concerns MOLT-3. Description: NucView caspase 3 activity assay by flow cytometry. Type of test: cell-based, human. Particulars: for EC50: Homo sapiens, MOLT-3, 24 h, read-out: AP50 (50% induction of apoptosis), Caspase 3 activity assay (C3); for The lowest dose of polyphenols at which there was a significant induction of apoptosis compared to the vehicle control: MOLT-3, caspase 3 activity, 24 h, p<0.05. Summed up:
as §2

Test [9] deals with HL60. Description: Cell cycle analysis, propidium iodide flow cytometry. The format is cell-based, human. Particulars: HL60, IC50 dose, 24 h. In outline: (§3)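 Seeded at 0.5 x 10^6 cells per well in 12-well plates and treated 24 h at the IC50 concentration of each test compound from CellTiter-Glo. Cells were pelleted (400 g, 5 min), PBS-washed and fixed in 80% ethanol overnight at -20 °C. Staining used 50 µg/mL PI plus RNase overnight at 4 °C.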

In test [10] the test system is MOLT-3. Described as above. The format is cell-based, human. Particulars: MOLT-3, IC50 dose, 24 h. Summed up:
as §3

For test [11], the system named is THP-1. Description: CellTiter-Glo luminescent cell viability assay. Particulars: THP-1, 24 h, doses 0, 2, 10, 50, 250, 500 µM, p<0.05. The format is cell-based, human. Summed up: as §1
Test [12] has as its system non-tumor cells (CD34+). Put plainly: Hoechst 33342 nuclear morphological analysis of apoptosis. The format is cell-based. Particulars: 24 h, read-out: AP50 (50% induction of apoptosis), Hoechst 33342 staining (Hoe). In outline: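 CD34+ cells treated 24 h across the IC25–IC50 range, then pelleted (400 g, 4 °C) and fixed in 4% paraformaldehyde/PBS. Cytospins were air-dried and stained with 10 μg/ml Hoechst 33342 for 10 min in the dark, then viewed by fluorescence microscopy. 200 cells were scored per sample as % apoptotic nuclei (shrinkage, blebbing, chromatin condensation, apoptotic bodies). AP50 = concentration giving 50% apoptosis.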

The test system of test [13] is all leukemia cell lines. Put plainly: CellTiter-Glo assay, summary over the leukemia panel. Particulars: Homo sapiens, 24 h, read-out: IC50 values (range over leukemia cell lines). The format is cell-based, human. In outline: (§4)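 Cells plated at 2.5 x 10^3 per well in complete RPMI 1640 (10% FBS, 37 °C, 5% CO2). Test compounds dissolved in ethanol and dosed at 2–500 µM for 24 h; vehicle control was 0.1% (v/v) ethanol. Viability was read as ATP luminescence, normalised to vehicle (100%). IC50 was taken from linear regression of each curve. Triplicates, three independent experiments.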

Test [14] has as its system myeloid cell lines. Put plainly: CellTiter-Glo assay, summary over myeloid lines. Particulars: Homo sapiens, 24 h, read-out: IC50 (range in myeloid cell lines). Type of test: cell-based. Summed up: as §4
Test [15] deals with lymphoid cell lines. Put plainly: Apoptosis. The format is cell-based. Particulars: Homo sapiens.
The subject of test [16] is CCRF-CEM. Put plainly: Hoechst 33342 nuclear morphological analysis of apoptosis. The format is cell-based. Particulars: Homo sapiens, 24 h, read-out: AP50 (50% induction of apoptosis), Hoechst 33342 staining (Hoe). Summed up:
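Seeded at 0.5 x 10⁶ cells/well in 12-well plates and treated 24 h. Cells were pelleted (400 g, 5 min, 4 °C), washed in PBS, fixed in 4% paraformaldehyde, cytospun, air-dried, then stained with 10 μg/ml Hoechst 33342 for 10 min in the dark. Fluorescence microscopy: 200 cells counted, scored by condensed/intense nuclei, shrinkage, blebbing and apoptotic bodies. % apoptotic nuclei calculated. AP50 = concentration giving 50% apoptotic cells.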

In test [17] the test system is JURKAT. Put plainly: Cell cycle analysis, propidium iodide flow cytometry. The format is cell-based, human. Particulars: IC50 dose, 24 h, p<0.05. In outline: as §3
Test [18] concerns non-tumor cord blood (CD34+) cells. Description: CellTiter-Glo luminescent cell viability assay. Particulars: 24 h; for IC50: read-out: IC50 (50% inhibition of cellular proliferation), CD34+ non-tumour control cells, 24 h treatment; for The lowest dose of polyphenols at which there was a significant inhibition of cell proliferation compared to the vehicle control: CD34+ non-tumour control cells, doses 0, 2, 10, 50, 250, 500 µM, p<0.05. Type of test: cell-based. Summed up: as §1

Test [19] deals with lymphoid cell lines. Put plainly: CellTiter-Glo assay, summary over lymphoid lines. Particulars: Homo sapiens, 24 h, read-out: IC50 (range in lymphoid cell lines). The format is cell-based. In outline:
as §4

Test [20] relates to myeloid cell lines. Description: Apoptosis. Type of test: cell-based. Particulars: Homo sapiens, 24 h, read-out: AP50 values (range in myeloid cell lines).
The subject of test [21] is lung cancer cell lines (A549 and CH27). Particulars: 24 h; cited from earlier work.
For test [22], the system named is lung (A549) and leukemia (HL-60) cell lines. Particulars: 24 h; cited from earlier work.

Take `O=c1cc(-c2ccc(O)cc2)oc2cc(O)cc(O)c12` [Apigenin]: the IC50 is 70 µM in test [1]; 36 µM in test [2]; 100 to 500 µM in [13]; 100 to 500 µM in test [14]; over 500 µM in [18]; 140 to 195 µM in [19]. Further, the “The lowest dose of polyphenols at which there was a significant inhibition of cell proliferation compared to the vehicle control” value in [3] turned out to be 10 µM; in [4], 10 µM; in test [7], 50 µM; in test [11], 10 µM; in [18], 500 µM. The EC50 was 35 to 150 µM in [5]; 45 µM in test [6]; 50 µM in test [8]; over 500 µM in test [12]; 35 to 130 µM in test [15] (24 h, read-out: AP50 values (range in lymphoid cell lines)); 100 µM in test [16]. In test [20], the EC50 is 84 to 235 µM. Also, the “The lowest dose of polyphenols at which there was a significant induction of apoptosis compared to the vehicle control” value in test [6] and in [8] was 50 µM in each case. Also, in test [9] (vehicle control G0/G1 = 56.8%), the “Percentage of cells in G0/G1 phase of cell cycle (significant accumulation)” value is listed as “G0/G1=67%”. Moreover, in test [10] (vehicle control S = 24.8%), the “Percentage of cells in S phase of cell cycle (significant accumulation)” value is “S =35%”. Moreover, the “Phase of cell cycle accumulation” value in [17] is given as “S-phase”.

Take `C(=C\c1ccccc1)/c1ccccc1` [Trans-Stilbene, Trans-stilbene]: the “The lowest dose of polyphenols at which there was a significant inhibition of cell proliferation compared to the vehicle control” value is recorded as 50 µM in test [3]; 50 µM in test [4]; 50 µM in test [7]; 250 µM in [11]; 250 µM in test [18]. Also, the IC50 in test [21] was 25 to 98 µM; in [13], 109 to 500 µM; in test [22], 6.25 µM; in test [18] it was 500 µM. Also, the EC50 was 200 µM in test [6]; 350 µM in [8]; over 500 µM in [12]; 40 to 460 µM in test [15] (read-out: AP50 values in three lymphoid cell lines); 200 µM in test [16]. Besides, the “The lowest dose of polyphenols at which there was a significant induction of apoptosis compared to the vehicle control” value in test [6] and in test [8] was 50 µM each time. In addition, the “Percentage of cells in S phase of cell cycle (significant accumulation)” value in test [9] (vehicle control S = 33.6%) is “S =41.9%”. Moreover, the “Percentage of cells in G0/G1 phase of cell cycle (significant accumulation)” value in test [10] (vehicle control G0/G1 = 64.5%) is recorded as “G0/G1 = 69%”. Moreover, the “Phase of cell cycle accumulation” value in test [17] is “S-phase”.
